We go through 27 compounds from ChEMBL document CHEMBL3044889, “Synthesis and quantitative structure-activity relationship (QSAR) study of novel 4-acyloxypodophyllotoxin derivatives modified in the A and C rings as insecticidal agents” (2013).

Common to all, as to format: functional
Experiment [1] has as its system Mythimna separata. Put plainly: Insecticidal activity against pre-third-instar larvae of Mythimna separata (Oriental armyworm) assessed as corrected mortality rate at 1 mg/ml measured after 35 days by the leaf-dipping method. The conditions noted are these: 840 h. Summed up: (§1)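 Test solutions 1 mg/mL in acetone; fresh wheat leaves dipped 3 s, air-dried indoors; acetone-only leaves as blank control. Ten larvae per dish fed treated leaves, topped up if consumed; untreated fresh leaves from 48 h until adult emergence. Held at 25 ± 2 °C, RH 65-80%, 12 h/12 h light/dark. Corrected mortality = (T − C) × 100/(1 − C).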

The subject of experiment [2] is Mythimna separata. The experiment in a line: Insecticidal activity against pre-third-instar larvae of Mythimna separata (Oriental armyworm) assessed as corrected mortality rate at 1 mg/ml measured after 20 days by the leaf-dipping method. The conditions noted are these: 480 h. Summed up: as §1
For experiment [3], the system named is Mythimna separata. Put plainly: Insecticidal activity against pre-third-instar larvae of Mythimna separata (Oriental armyworm) assessed as corrected mortality rate at 1 mg/ml measured after 10 days by the leaf-dipping method. The conditions noted are these: 240 h. In short, it runs like this:
as §1

The mortality is the percentage killed. As to `COc1cc([C@@H]2c3cc(OCc4ccccc4)c(OCc4ccccc4)cc3[C@@H](OC(=O)c3cccc([N+](=O)[O-])c3)[C@H]3COC(=O)[C@H]23)cc(OC)c1OC`, the mortality at 1000 µg/mL in experiment [1] was 33.3%; in experiment [2] it was 6.7%; in experiment [3] it was 3.3%.

With `COc1cc([C@@H]2c3cc(OCc4ccccc4)c(OCc4ccccc4)cc3[C@H](O)[C@H]3COC(=O)[C@H]23)cc(OC)c1OC` [6,7-O,O-DEMETHYLENE-6,7-O,O-DIBENZYLPODOPHYLLOTOXIN], the mortality at 1000 µg/mL amounted to 33.3% in experiment [1], 33.3% in experiment [2] and 10% in experiment [3].

For `CCCC(=O)O[C@@H]1c2cc(OC)c(OC)cc2[C@@H](c2cc(OC)c(OC)c(OC)c2)[C@H]2C(=O)OC[C@@H]21`, the mortality at 1000 µg/mL in experiment [1] worked out at 36.7%; in experiment [2], 10%; in experiment [3], 3.3%.

As for `COc1cc2c(cc1OC)[C@H](OC(=O)c1cccc(Cl)c1)[C@H]1COC(=O)[C@@H]1[C@@H]2c1cc(OC)c(OC)c(OC)c1`, the mortality at 1000 µg/mL came to 50% in experiment [1], 23.3% in experiment [2] and 3.3% in experiment [3].

On to `COc1cc2c(cc1OC)[C@H](O)[C@H]1COC(=O)[C@@H]1[C@@H]2c1cc(OC)c(OC)c(OC)c1` [6,7-O,O-DEMETHYLENE-6,7-O,O-DIMETHYLPODOPHYLLOTOXIN], for which the mortality at 1000 µg/mL in experiment [1] is 36.7%; in experiment [2], 23.3%; in experiment [3], 0%.

Take `CCCCCC(=O)O[C@@H]1c2cc(OC)c(OC)cc2[C@@H](c2cc(OC)c(OC)c(OC)c2)[C@H]2C(=O)OC[C@@H]21`: the mortality at 1000 µg/mL is 43.3% in experiment [1], 26.7% in experiment [2] and 23.3% in experiment [3].

As for `COc1cc([C@@H]2c3cc(O)c(O)cc3[C@H](O)[C@H]3COC(=O)[C@H]23)cc(OC)c1OC` [6,7-O,O-DEMETHYLENEPODOPHYLLOTOXIN], the mortality at 1000 µg/mL in experiment [1] was 23.3%; in experiment [2] it was 6.7%; in experiment [3] it was 0%.

For `COc1cc2c(cc1OC)[C@H](OC(C)=O)[C@H]1COC(=O)[C@@H]1[C@@H]2c1cc(OC)c(OC)c(OC)c1`, the mortality at 1000 µg/mL is 36.7% in experiment [1], 23.3% in experiment [2] and 10% in experiment [3].

As to `CCCC(=O)O[C@H]1c2cc(OC)c(OC)cc2[C@@H](c2cc(OC)c(OC)c(OC)c2)[C@H]2C(=O)OC[C@@H]21`, the mortality at 1000 µg/mL is 33.3% in experiment [1], 20% in experiment [2] and 6.7% in experiment [3].

Consider `COc1cc2c(cc1OC)[C@H](OC(=O)Cc1cccc3ccccc13)[C@H]1COC(=O)[C@@H]1[C@@H]2c1cc(OC)c(OC)c(OC)c1`, for which the mortality at 1000 µg/mL in experiment [1] came to 60%; in experiment [2] it was 26.7%; in experiment [3], 10%.

For `COc1cc2c(cc1OC)[C@@H](OC(=O)c1cccc([N+](=O)[O-])c1)[C@H]1COC(=O)[C@@H]1[C@@H]2c1cc(OC)c(OC)c(OC)c1`, the mortality at 1000 µg/mL was 36.7% in experiment [1], 26.7% in experiment [2] and 10% in experiment [3].

As for `COc1cc2c(cc1OC)[C@H](OC(=O)c1cccc([N+](=O)[O-])c1)[C@H]1COC(=O)[C@@H]1[C@@H]2c1cc(OC)c(OC)c(OC)c1`, the mortality at 1000 µg/mL in experiment [1] worked out at 36.7%; in experiment [2] it was 16.7%; in experiment [3] it was 3.3%.

Consider `COc1cc2c(cc1OC)[C@H](OC(=O)c1ccc([N+](=O)[O-])cc1)[C@H]1COC(=O)[C@@H]1[C@@H]2c1cc(OC)c(OC)c(OC)c1`, for which the mortality at 1000 µg/mL in experiment [1] stood at 46.7%; in experiment [2], 13.3%; in experiment [3], 3.3%.

Regarding `COc1cc2c(cc1OC)[C@H](OC(=O)CCl)[C@H]1COC(=O)[C@@H]1[C@@H]2c1cc(OC)c(OC)c(OC)c1`, the mortality at 1000 µg/mL came to 26.7% in experiment [1], 13.3% in experiment [2] and 0% in experiment [3].

Regarding `COc1cc2c(cc1OC)[C@@H](O)[C@H]1COC(=O)[C@@H]1[C@@H]2c1cc(OC)c(OC)c(OC)c1` [6,7-O,O-DEMETHYLENE-6,7-O,O-DIMETHYLEPIPODOPHYLLOTOXIN], the mortality at 1000 µg/mL was found to be 40% in experiment [1], 23.3% in experiment [2] and 16.7% in experiment [3].

For `CCCCCC(=O)O[C@@H]1c2cc(OCc3ccccc3)c(OCc3ccccc3)cc2[C@@H](c2cc(OC)c(OC)c(OC)c2)[C@H]2C(=O)OC[C@@H]21`, the mortality at 1000 µg/mL in experiment [1] is 33.3%; in experiment [2] it was 13.3%; in experiment [3], 10%.

For the compound `COc1cc2c(cc1OC)[C@H](OC(=O)c1ccccc1)[C@H]1COC(=O)[C@@H]1[C@@H]2c1cc(OC)c(OC)c(OC)c1`, the mortality at 1000 µg/mL in experiment [1] turned out to be 36.7%; in experiment [2], 26.7%; in experiment [3] it was 10%.

Regarding `COc1cc([C@@H]2c3cc(OCc4ccccc4)c(OCc4ccccc4)cc3[C@@H](OC(=O)Cc3cccc4ccccc34)[C@H]3COC(=O)[C@H]23)cc(OC)c1OC`, the results for the mortality at 1000 µg/mL in experiment [1], in experiment [2] and in experiment [3] were 33.3%, 26.7% and 3.3%, respectively.

Take `COc1cc2c(cc1OC)[C@H](OC(=O)Cc1ccccc1)[C@H]1COC(=O)[C@@H]1[C@@H]2c1cc(OC)c(OC)c(OC)c1`: the mortality at 1000 µg/mL is 26.7% in experiment [1], 13.3% in experiment [2] and 3.3% in experiment [3].

As for `COc1cc2c(cc1OC)[C@@H](OC(=O)Cc1cccc3ccccc13)[C@H]1COC(=O)[C@@H]1[C@@H]2c1cc(OC)c(OC)c(OC)c1`, the mortality at 1000 µg/mL in experiment [1] amounted to 50%; in experiment [2], 20%; in experiment [3], 13.3%.

Regarding `CC(=O)O[C@@H]1C[C@H](O)[C@@]23CO[C@@H](O)[C@]1(C)[C@@H]2C[C@@H](O)[C@]1(C)[C@@H]3C(=O)[C@H](OC(C)=O)[C@@]2(C)[C@H](c3ccoc3)C[C@H]3O[C@]321` [TOOSENDANIN], the mortality at 1000 µg/mL came to 50% in experiment [1], 20% in experiment [2] and 10% in experiment [3].

`COc1cc([C@@H]2c3cc(OCc4ccccc4)c(OCc4ccccc4)cc3[C@@H](OC(=O)Cc3ccccc3)[C@H]3COC(=O)[C@H]23)cc(OC)c1OC`: the figures for the mortality at 1000 µg/mL in experiment [1], in experiment [2] and in experiment [3] were 40%, 16.7% and 3.3%, respectively.

Take `COc1cc([C@@H]2c3cc4c(cc3[C@H](O)[C@H]3COC(=O)[C@H]23)OCO4)cc(OC)c1OC` [PODOFILOX]: the mortality at 1000 µg/mL turned out to be 40% in experiment [1], 23.3% in experiment [2] and 13.3% in experiment [3].

On to `COc1cc2c(cc1OC)[C@@H](OC(=O)Cc1ccccc1)[C@H]1COC(=O)[C@@H]1[C@@H]2c1cc(OC)c(OC)c(OC)c1`, for which the mortality at 1000 µg/mL in experiment [1] worked out at 33.3%; in experiment [2] it was 16.7%; in experiment [3], 10%.

With `COc1cc2c(cc1OC)[C@H](OC(=O)c1ccc(C)cc1)[C@H]1COC(=O)[C@@H]1[C@@H]2c1cc(OC)c(OC)c(OC)c1`, the mortality at 1000 µg/mL was 33.3% in experiment [1], 16.7% in experiment [2] and 6.7% in experiment [3].

For `CCCCCC(=O)O[C@H]1c2cc(OC)c(OC)cc2[C@@H](c2cc(OC)c(OC)c(OC)c2)[C@H]2C(=O)OC[C@@H]21`, the values for the mortality at 1000 µg/mL in experiment [1], in experiment [2] and in experiment [3] were 36.7%, 23.3% and 6.7%, respectively.

In the case of `CCCCCCCC(=O)O[C@H]1c2cc(OC)c(OC)cc2[C@@H](c2cc(OC)c(OC)c(OC)c2)[C@H]2C(=O)OC[C@@H]21`, the results for the mortality at 1000 µg/mL in experiment [1], in experiment [2] and in experiment [3] were 53.3%, 30% and 10%, respectively.
